pIC50: −log10 of the molar value.
Columns and labels:
[1] = Selectivity ratio of IC50 for Electrophorus electricus acetylcholinesterase to IC50 for equine serum butyrylcholinesterase
[2] = Selectivity ratio of IC50 for equine serum butyrylcholinesterase to IC50 for Electrophorus electricus acetylcholinesterase
Acetylcholinesterase = Acetylcholinesterase (Electrophorus electricus, UniProt O42275); assay: Inhibition of Electrophorus electricus acetylcholinesterase using acetylthiocholine iodide as substrate preincubated for 15 mins followed by substrate addition measured for 30 mins by Ellman's method
Cholinesterase = Cholinesterase (Equus caballus, UniProt P81908); assay: Inhibition of equine serum butyrylcholinesterase using S-butyrylthiocholine chloride as substrate preincubated for 15 mins followed by substrate addition measured for 30 mins by Ellman's method
Procedure, shortened: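 Modified Ellman assay in 0.1 M sodium phosphate buffer, pH 8. Samples were prepared in DMSO, with 1% DMSO in the final mix. Equine serum BChE was incubated with sample for 15 min at 25 °C. 10 mM DTNB stock was then added, followed by 14 mM S-butyrylthiocholine chloride stock. Absorbance at 412 nm was read for 30 min, and % inhibition was calculated relative to control.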

Chain of Acetylcholinesterase (O42275 whole entry): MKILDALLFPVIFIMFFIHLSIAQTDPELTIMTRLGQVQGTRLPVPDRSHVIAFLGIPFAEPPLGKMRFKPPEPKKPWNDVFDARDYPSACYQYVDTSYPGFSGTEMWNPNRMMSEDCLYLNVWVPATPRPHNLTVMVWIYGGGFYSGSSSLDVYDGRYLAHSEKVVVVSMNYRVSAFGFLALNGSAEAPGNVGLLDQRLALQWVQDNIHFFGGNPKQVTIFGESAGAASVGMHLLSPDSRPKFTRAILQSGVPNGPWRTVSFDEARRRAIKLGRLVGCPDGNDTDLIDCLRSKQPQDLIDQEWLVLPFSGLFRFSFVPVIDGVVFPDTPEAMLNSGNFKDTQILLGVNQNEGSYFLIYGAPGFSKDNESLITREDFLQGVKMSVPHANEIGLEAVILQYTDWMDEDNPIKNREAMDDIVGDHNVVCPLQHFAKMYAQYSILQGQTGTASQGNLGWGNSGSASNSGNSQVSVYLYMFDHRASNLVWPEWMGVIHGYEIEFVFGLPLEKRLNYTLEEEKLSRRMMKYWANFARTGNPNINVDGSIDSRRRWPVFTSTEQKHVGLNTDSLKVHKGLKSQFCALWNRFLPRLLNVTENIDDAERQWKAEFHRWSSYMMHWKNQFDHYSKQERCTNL
Chain of Cholinesterase (P81908 whole entry): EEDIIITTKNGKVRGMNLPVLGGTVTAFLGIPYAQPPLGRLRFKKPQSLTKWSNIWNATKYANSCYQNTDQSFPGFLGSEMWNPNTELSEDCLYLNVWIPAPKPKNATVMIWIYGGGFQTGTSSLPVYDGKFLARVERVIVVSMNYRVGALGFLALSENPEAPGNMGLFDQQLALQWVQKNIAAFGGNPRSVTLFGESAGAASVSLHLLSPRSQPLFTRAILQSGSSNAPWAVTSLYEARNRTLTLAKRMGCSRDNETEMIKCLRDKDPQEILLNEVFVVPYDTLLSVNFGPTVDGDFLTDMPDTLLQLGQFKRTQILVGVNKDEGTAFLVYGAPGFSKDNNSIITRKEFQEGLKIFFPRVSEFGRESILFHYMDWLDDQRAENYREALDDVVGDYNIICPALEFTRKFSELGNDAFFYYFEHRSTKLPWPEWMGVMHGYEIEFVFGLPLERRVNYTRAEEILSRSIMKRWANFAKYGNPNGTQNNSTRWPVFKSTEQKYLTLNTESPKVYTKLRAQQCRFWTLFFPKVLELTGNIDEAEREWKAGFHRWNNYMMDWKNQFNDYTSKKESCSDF

Row | SMILES | Ratio IC50 [1] | Ratio IC50 [2] | pIC50 (Acetylcholinesterase) | pIC50 (Cholinesterase)
1 | Cc1ccc(/C=C2\CNCC3=C2N=C2SC=C(c4ccc(Cl)cc4)N2C3c2ccc(C)cc2)cc1 (stereo not drawn) | 0.67 | 1.5 | 4.66 | 4.49
2 | S=C1NC2/C(=C/c3ccc(Cl)cc3)CNCC2C(c2ccc(Cl)cc2)N1 (stereo not drawn) |  |  | 5.65 | 5.20
3 | COc1ccccc1/C=C1\CNCC2C1NC(=S)NC2c1ccccc1OC (stereo not drawn) |  |  | 6.10 | 5.93
4 | Fc1ccc(C2=CSC3=NC4=C(CNC/C4=C\c4ccc(Cl)cc4)C(c4ccc(Cl)cc4)N23)cc1 (stereo not drawn) | 0.36 | 2.75 | 5.24 | 4.80
5 | Clc1ccc(C2=CSC3=NC4=C(CNC/C4=C\c4ccccc4)C(c4ccccc4)N23)cc1 (stereo not drawn) | 0.54 | 1.86 | 4.62 | 4.35
6 | COc1ccccc1/C=C1\CNCC2=C1N=C1SC=C(c3ccccc3)N1C2c1ccccc1OC (stereo not drawn) | 1.03 | 0.97 | 5.37 | 5.39
7 | Fc1ccc(C2=CSC3=NC4=C(CNC/C4=C\c4ccccc4Cl)C(c4ccccc4Cl)N23)cc1 (stereo not drawn) | 0.76 | 1.3 | 5.22 | 5.33
8 | COc1ccc(C2=CSC3=NC4=C(CNC/C4=C\c4ccc(Cl)cc4)C(c4ccc(Cl)cc4)N23)cc1 (stereo not drawn) | 0.66 | 1.52 | 5.07 | 4.89
9 | Fc1ccc(/C=C2\CNCC3C2NC(=S)NC3c2ccc(F)cc2)cc1 (stereo not drawn) |  |  | 4.43 | 4.54
10 | Fc1ccc(/C=C2\CNCC3=C2N=C2SC=C(c4ccc(Cl)cc4)N2C3c2ccc(F)cc2)cc1 (stereo not drawn) | 0.46 | 2.16 | 4.99 | 4.65
11 | COc1ccc(C2=CSC3=NC4=C(CNC/C4=C\c4ccc(C)cc4)C(c4ccc(C)cc4)N23)cc1 (stereo not drawn) | 0.99 | 1.01 | 4.98 | 4.98
12 | COc1ccc(C2=CSC3=NC4=C(CNC/C4=C\c4ccccc4OC)C(c4ccccc4OC)N23)cc1 (stereo not drawn) | 0.64 | 1.55 | 4.92 | 4.73
13 | S=C1NC2/C(=C/c3ccccc3)CNCC2C(c2ccccc2)N1 (stereo not drawn) |  |  | 4.72 | 5.42
14 | Clc1ccc(/C=C2\CNCC3=C2N=C2SC=C(c4ccc(Cl)cc4)N2C3c2ccc(Cl)cc2)cc1 (stereo not drawn) | 0.2 | 5.11 | 5.27 | 4.56
15 | Fc1ccc(/C=C2\CNCC3=C2N=C2SC=C(c4ccccc4)N2C3c2ccc(F)cc2)cc1 (stereo not drawn) | 1.02 | 0.98 | 5.39 | 5.40
16 | COc1ccccc1/C=C1\CNCC2=C1N=C1SC=C(c3ccc(F)cc3)N1C2c1ccccc1OC (stereo not drawn) | 0.63 | 1.59 | 5.26 | 5.06
17 | Cc1ccc(/C=C2\CNCC3C2NC(=S)NC3c2ccc(C)cc2)cc1 (stereo not drawn) |  |  | 4.43 | 5.20
18 | Clc1ccc(/C=C2\CNCC3=C2N=C2SC=C(c4ccccc4)N2C3c2ccc(Cl)cc2)cc1 (stereo not drawn) | 0.74 | 1.35 | 5.79 | 5.66
19 | Cc1ccc(/C=C2\CNCC3=C2N=C2SC=C(c4ccc(F)cc4)N2C3c2ccc(C)cc2)cc1 (stereo not drawn) | 1.32 | 0.76 | 5.19 | 5.31
20 | COc1ccc(C2=CSC3=NC4=C(CNC/C4=C\c4ccccc4)C(c4ccccc4)N23)cc1 (stereo not drawn) | 1.52 | 0.65 | 4.80 | 4.98
21 | Fc1ccc(C2=CSC3=NC4=C(CNC/C4=C\c4ccccc4)C(c4ccccc4)N23)cc1 (stereo not drawn) | 2.57 | 0.39 | 4.69 | 5.10
22 | S=C1NC2/C(=C/c3ccccc3Cl)CNCC2C(c2ccccc2Cl)N1 (stereo not drawn) |  |  | 4.49 | 5.54
23 | Fc1ccc(/C=C2\CNCC3=C2N=C2SC=C(c4ccc(F)cc4)N2C3c2ccc(F)cc2)cc1 (stereo not drawn) | 0.83 | 1.2 | 4.88 | 4.80
24 | Clc1ccc(C2=CSC3=NC4=C(CNC/C4=C\c4ccccc4Cl)C(c4ccccc4Cl)N23)cc1 (stereo not drawn) | 0.68 | 1.47 | 5.28 | 5.12
25 | COc1ccc(C2=CSC3=NC4=C(CNC/C4=C\c4ccccc4Cl)C(c4ccccc4Cl)N23)cc1 (stereo not drawn) | 0.63 | 1.58 | 5.10 | 4.90
26 | C1=C(c2ccccc2)N2C(=NC3=C(CNC/C3=C\c3ccccc3)C2c2ccccc2)S1 (stereo not drawn) | 0.84 | 1.19 | 5.83 | 5.76
27 | COc1ccccc1/C=C1\CNCC2=C1N=C1SC=C(c3ccc(Cl)cc3)N1C2c1ccccc1OC (stereo not drawn) | 0.17 | 5.76 | 5.29 | 4.53
28 | Cc1ccc(/C=C2\CNCC3=C2N=C2SC=C(c4ccccc4)N2C3c2ccc(C)cc2)cc1 (stereo not drawn) | 0.31 | 3.21 | 6.28 | 5.77
29 | Clc1ccccc1/C=C1\CNCC2=C1N=C1SC=C(c3ccccc3)N1C2c1ccccc1Cl (stereo not drawn) | 0.77 | 1.3 | 5.69 | 5.57
30 | COc1ccc(C2=CSC3=NC4=C(CNC/C4=C\c4ccc(F)cc4)C(c4ccc(F)cc4)N23)cc1 (stereo not drawn) | 0.84 | 1.18 | 4.65 | 4.58

From ChEMBL document CHEMBL3102751, “Cholinesterase inhibitory activity versus aromatic core multiplicity: a facile green synthesis and molecular docking study of novel piperidone embedded thiazolopyrimidines” (Bioorg Med Chem, 2014)
